Measurements gathered from unrelated publications.
Lines come from different studies, so protocols differ.
CDK9: Cyclin-dependent kinase 9 (CDK9, Homo sapiens, UniProt P50750)
SGK2: Serine/threonine-protein kinase Sgk2 (SGK2, Homo sapiens, UniProt Q9HBY8)
CDK1: Cyclin-dependent kinase 1 (CDK1, Homo sapiens, UniProt P06493)

SMILES | target | test | system | setting | measurement | value
Cc1cc2c(C(N)=O)c(N)n(-c3c(C)ccc(O)c3C)c2nc1C | Proto-oncogene tyrosine-protein kinase Src (SRC, Homo sapiens, UniProt P12931) | enzyme activity, inhibitor, TR-FRET | – | 1.524 nM | inhibition | 20.4%
NC/C(=C\F)COc1cccc(Cn2c(=S)[nH]c(=O)c3[nH]cnc32)c1 | Myeloperoxidase (Mus musculus, UniProt P11247) | enzyme activity, inhibitor | – | 10 µM | remaining activity | -4.18%
CC(C)(C)c1cnc(CSc2cnc(NC(=O)C3CCN(C(=O)CCCCCCN4Cc5cc6c(cc5C4)C(=O)N(C4CCC(=O)NC4=O)C6=O)CC3)s2)o1 (stereo not shown) | CDK9 | protein level, degrader, western blot | TC-71 | 25 nM | inhibition | 95.8%
COc1ccc2oc(-c3ccc4nc(N)oc4c3)c/c(=N\c3ccccc3NC(=O)CCN)c2c1 | 5'-AMP-activated protein kinase catalytic subunit alpha-2 (PRKAA2, Homo sapiens, UniProt P54646) | binding | – | 1 µM | remaining binding | 103%
CC(C)(C)c1cnc(CSc2cnc(NC(=O)C3CCN(C(=O)CCCCCN4Cc5cc6c(cc5C4)C(=O)N(C4CCC(=O)NC4=O)C6=O)CC3)s2)o1 (stereo not shown) | CDK9 | protein level, degrader, western blot | TC-71 | 25 nM | inhibition | 93.4%
CCCCC(=O)Nc1ccc(-c2ccc3ncn(CCC)c(=O)c3c2)cn1 | SGK2 | binding, competition with immobilised ligand | – | 0.5 µM | remaining binding | 100%
CC(C)(C)c1cnc(CSc2cnc(NC(=O)C3CCN(C(=O)CCCCCCCCCN4Cc5cc6c(cc5C4)C(=O)N(C4CCC(=O)NC4=O)C6=O)CC3)s2)o1 (stereo not shown) | CDK9 | protein level, degrader, western blot | TC-71 | 25 nM | inhibition | 91.8%
C[C@]1(O)CCCN(c2nc(Nc3ccc(S(=O)(=O)N[C@H]4CC[C@H](CN5CCN(c6ccc(C7CCC(=O)NC7=O)cc6F)CC5)CC4)cc3F)ncc2C(F)(F)F)C1 (stereo partly shown) | CDK1 | protein level, degrader, western blot | TOV21G | – | Dmax | 82%
CC(=O)ON=C1C=CC(=C(C#N)c2ccccc2)C=C1 | Dual specificity protein kinase CLK1 (Clk1, Mus musculus, UniProt P22518) | enzyme activity, inhibitor, ADP detection | – | 20 µM | activity vs control | 99%
CCN(CC)CCNC(=O)c1ccc(NCN2C(=O)NC(c3ccccc3)(c3ccccc3)C2=O)cc1 | Mitogen-activated protein kinase 3 (MAPK3, Homo sapiens, UniProt P27361) | enzyme activity, inhibitor, ADP detection | – | 10 µM | inhibition | 43.6%
C1=C/COCc2cc(ccc2OCCN2CCCC2)Nc2nccc(n2)-c2cccc(c2)COC/1 | Dual specificity mitogen-activated protein kinase kinase 7 (MAP2K7, Homo sapiens, UniProt O14733) | cell-free assay | – | 0.1 µM | remaining signal | 73%
C[C@H]1CN(c2ccc(C3CCC(=O)NC3=O)cc2F)CCN1CC12CCC(NS(=O)(=O)c3ccc(Nc4ncc(C(F)(F)F)c(N5CCC[C@](C)(O)C5)n4)c(F)c3)(CC1)CO2 (stereo partly shown) | CDK1 | protein level, degrader, western blot | TOV21G | – | Dmax | 32%
C#Cc1cc(-c2cc(Nc3nc(N[C@@H](C)c4ccc(F)cn4)ncc3Cl)n[nH]2)ccc1C=O | SGK2 | enzyme activity, inhibitor | – | 0.2 µM | inhibition | 4.48%
